Assay outcomes: PubChem, several laboratories
TRAIL sens C8: sensitizes caspase-8 expressing cells to TRAIL; 360,000 compounds, 1% hits; NB7+C8 cells + TRAIL, ATPlite viability luminescence; AID 624354; inhibition (viability loss, TRAIL sensitization), % at 10 µM;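 active means compounds causing at least 50% loss of cell viability in the single-dose screen, relative to plate controls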
FLuc stim CS: firefly luciferase counter-screen for stimulation assays; P08659; AID 1027; 200,000 tested, under 10 active; activation factor at 10 µM; ATPlite luciferase biochemical, luminescence, 10 min; 0 = ATP-free wells, 1 = DMSO control;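 active means luciferase activation factor, scaled between plate controls, of at least 2 with compound at 10 µM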
Target sequence (P08659 whole entry, looked up): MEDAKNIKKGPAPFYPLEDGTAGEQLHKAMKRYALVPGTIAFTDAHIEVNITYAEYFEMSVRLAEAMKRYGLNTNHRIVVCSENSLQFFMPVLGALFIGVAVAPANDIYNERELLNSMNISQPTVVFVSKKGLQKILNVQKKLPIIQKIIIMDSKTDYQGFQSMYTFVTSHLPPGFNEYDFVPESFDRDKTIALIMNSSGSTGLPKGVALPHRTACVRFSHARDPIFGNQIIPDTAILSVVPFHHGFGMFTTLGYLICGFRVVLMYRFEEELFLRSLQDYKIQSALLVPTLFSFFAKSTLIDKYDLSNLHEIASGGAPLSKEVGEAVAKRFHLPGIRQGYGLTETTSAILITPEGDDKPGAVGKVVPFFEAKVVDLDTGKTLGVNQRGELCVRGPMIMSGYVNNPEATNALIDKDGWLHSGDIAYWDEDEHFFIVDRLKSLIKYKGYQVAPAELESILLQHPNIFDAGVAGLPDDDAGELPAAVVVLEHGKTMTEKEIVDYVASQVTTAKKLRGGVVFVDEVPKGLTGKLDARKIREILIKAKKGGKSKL
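Assay system: Luciferase/luciferin detection reagent, cell-free biochemical luciferase assay / Read-out: luciferase activation / Benchmarks: No-ATP low control, compound-free enzyme-plus-ATP high control / Medium: PBS buffer for ATP / Detection: luminescence measurement of luciferase light output / Schedule: 10 min at ambient temperature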
Platelet DG rel: platelet dense granule release activity; 300,000 compounds, 0.22% hits; AID 1663; inhibition, %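 (compounds screened at 7.5 µM in platelet-rich plasma)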; human platelet-rich plasma, SFLLRN dense granule ATP release, luminescence;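 active means mean replicate score, as percent of positive control, at or above 50; inconclusive means mean below 50 but at least one replicate at or above 50; inactive means mean and every replicate below 50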
PPC-1+TRAIL kill: kills PPC-1 cancer cells in the presence of TRAIL. cell killing (% activity), % at 4 µM or 5 µM. PPC-1 cells + TRAIL, ATPLite viability luminescence. 220,000 compounds, 0.41% hits. AID 1443;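 active means cell killing above 50% in the first pass at 4 µM, then a duplicate retest at 5 µM averaging 50% or more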;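 further: plate controls were cells with TRAIL plus DMSO for no effect and medium-only wells lacking cells for full effect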
FLuc inh counter: counter-screen for luciferase assay inhibitors: firefly luciferase inhibition; P08659; 200,000 compounds, 1.5% hits; ATPLite firefly luciferase biochemical luminescence, 10 min; inhibition, % at 10 µM; AID 1006;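 active means inhibition above about 50% when tested at 10 µM, limit read from the data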
The depositor's hits bear a star; ? = inconclusive; . = no result given. Most compounds without a hit are left out; they make up all but 1.6% or so of the library.

SMILES	TRAIL sens C8	FLuc stim CS	Platelet DG rel	PPC-1+TRAIL kill	FLuc inh counter
CC(=O)Nc1ccc(NC(=O)/C=C/c2ccc3c(c2)OCO3)cc1	3	0.9	7	0	5
NC(Cc1ccc(C(F)(F)F)cc1)c1csc(NC(=O)Nc2ccccc2Cc2ccccc2)n1 (stereo not drawn)	79*	.	.	.	.
CC(O)CC(=O)OC[C@]12CC[C@H]3[C@@](C)(CC[C@H]4C(C)(C)CCC[C@]34C)[C@@H]1CC(C1=CC(=O)OC1O)O2 (stereo partly drawn)	86*	.	.	.	.
CC(C)C[C@H]1CNC(=O)C(=O)N1C[C@@H]1CCCN1C[C@H](Cc1ccc(O)cc1)N1C[C@H](Cc2ccccc2)N(CC2CCCCC2)C(=O)C1=O	-9	.	.	.	.
CCOC(=O)c1sc2nc(-c3ccccc3)ccc2c1N	77*	0.2	1	58*	82*
O=C(NC(=S)Nc1ccccn1)c1ccc(-c2ccccc2)cc1	78*	.	5	.	.
Cc1ccc(CC#N)c(-c2c(CC#N)ccc(C)c2C)c1C	-3	.	.	.	.
CCOC(=O)C1=CCN(S(=O)(=O)c2ccc(Br)cc2)C1c1ccccc1 (stereo not drawn)	3	.	.	.	.
O=C(COC(=O)c1ccccc1C(=O)c1ccc(Cl)c([N+](=O)[O-])c1)NC1CC1	93*	1.1	-1	9	-8
CC1=NC(=O)C(N=Nc2ccccc2)N1c1ccccc1 (stereo not drawn)	13	0.9	4	18	8
Cc1ccc(S(=O)(=O)NC(=O)C2(C)CCN2C(=O)c2ccccc2)cc1 (stereo not drawn)	-12	.	.	.	.
COc1ccc(N2C(=O)c3ccccc3NC(=O)C2C(=O)Nc2ccc(N3CCOCC3)cc2)cc1 (stereo not drawn)	-3	.	.	.	.
Cc1cc(N=Nc2c(O)c3ccccc3[nH]c2=O)ccc1N=Nc1ccc(C(=O)N(C)C)cc1	35	.	-3	20	.
COc1ccc(NC(=O)C(c2ccccc2F)n2c(=O)c(-c3cc4ccccc4[nH]3)nc3ccccc32)cc1 (stereo not drawn)	-1	.	.	.	.
CCOC(=O)c1c(NC(=O)COc2ccccc2OCC)sc2c1CC(C)(C)NC2(C)C	91*	.	0	.	.
CC1(C(=O)Nc2ccc3c(c2)OCCO3)CCC(=O)N1C1CC1 (stereo not drawn)	-44	.	.	.	.
COC(=O)C(C(=O)OC)c1ccccc1NS(=O)(=O)c1c(C)cc(C)cc1C	-7	.	.	.	.
CN(C)c1ccc(C(=O)Nc2cccc(S(=O)(=O)NC3=NCCCCC3)c2)cc1	27	.	.	.	.
Cc1cc(-c2nnc(CSc3nnc(NC(=O)c4ccc(C(C)(C)C)cc4)s3)o2)ccc1[N+](=O)[O-]	51*	.	-2	38	.
CCN(CC)c1ccc(/C=N/NC(=O)c2cnccn2)cc1	21	0.3	-1	36	66*
CN(c1ccc(C(=O)Nc2ccc3c(c2)OCCO3)cc1)S(C)(=O)=O	42	0.4	21	36	56*
CN1OC[C@@H]2CN[C@H](c3ccc(-c4cc5ccccc5o4)cc3)C[C@@H]21	86*	.	.	.	.
O=C1C=C(N2CCCCC2)c2ccccc2C1=O	94*	.	3	.	.
COc1ccc(C(NC(=O)C2CCN(CCOc3ccc(Cl)cc3)CC2)c2cccs2)cc1 (stereo not drawn)	-2	.	.	.	.
O=C(OCc1cn([C@H]2CN(C(=O)C3CCCCC3)[C@@H](c3ccccc3)C[C@@H]2O)nn1)c1ccccc1	-3	.	.	.	.
SMILES	TRAIL sens C8	FLuc stim CS	Platelet DG rel	PPC-1+TRAIL kill	FLuc inh counter
COc1ccc(OCCCC(=O)OC(C)C(=O)Nc2ccc(NC(C)=O)cc2)cc1 (stereo not drawn)	2	.	57*	.	.
Oc1cccc2ccc(Nc3ccccn3)nc12	83*	0.9	9	-4	5
CC(/C=N/NC(=O)c1nn(C)c(C)c1Br)=C\c1ccccc1	57*	0.2	5	54*	80*
O=C(/C=C/Nc1ccc(F)cc1F)c1ccc(Br)cc1	42	.	-3	.	.
CC1=CCC[C@@H]2[C@]3(CC/C(=C/CO)CO)CO[C@@]2(C1)[C@@H](O)C[C@H]3C	-8	.	.	.	.
COc1ccc(C(=O)Nc2ccccc2C(N)=O)cc1	52*	0.3	5	32	74*
CCc1nc2ccc(C(=O)NCCCn3ccnc3)cn2c1N(C)CCC(C)C	18	.	.	.	.
COc1cccc(-c2cc(C(=O)N3CCOCC3)no2)c1	-3	.	-1	.	.
COc1ccc(S(=O)(=O)NC(=O)C2(C)CCN2C(=O)c2c(C)noc2C)cc1 (stereo not drawn)	-1	.	.	.	.
C#Cc1ccc(NC(=O)C2(C)CCN2C(=O)CC(c2ccccc2)c2ccccc2)cc1 (stereo not drawn)	93*	.	.	.	.
c1ccc(-c2cnc(-c3ccccc3)nn2)cc1	52*	.	18	.	.
O=C(O)C(C(=O)/C=C/c1ccco1)=C1SCCS1	-6	1	0	-33	1
Nc1ncnc2c1ncn2[C@@H]1O[C@H](C(=O)NS(=O)(=O)c2ccccc2[N+](=O)[O-])[C@@H](O)[C@H]1O	6	.	.	.	.
COc1ccccc1-c1csc(C(C)(O)c2cccc(F)c2)n1 (stereo not drawn)	8	.	.	.	.
CCCCC(=O)N(C)c1c(C)nc2ccc(C(=O)Nc3cccc(OC)c3)cn12	-9	.	.	.	.
CCc1nc2c(OCC(=O)C(C)(C)C)cccn2c1N(C=O)Cc1ccc(OC)cc1	-4	.	.	.	.
C[C@@H](NC(=O)[C@@H]1CCCN1C(=O)OC(C)(C)C)c1ccccc1	2	.	.	.	.
COc1ccc(/C(N)=N/OC(=O)c2cc(-c3ccccc3)nc3ccccc23)cc1	44	0.9	4	18	14
COc1cccc(CN2CCC2(C)C(=O)Nc2cccc(NS(C)(=O)=O)c2)c1OC (stereo not drawn)	21	.	.	.	.
NC(Cc1ccc(Cl)cc1)c1csc(NC(=O)NCC2CCCCC2)n1 (stereo not drawn)	86*	.	.	.	.
Cc1ccc(CONC(=O)c2ccc(Cl)cc2)cc1	4	.	.	.	.
CN(C)c1ccc(NC(=O)/C=C/c2ccccc2Cl)cc1	29	0.4	-10	25	64*
O=C(N/N=C/c1cc([N+](=O)[O-])ccc1O)c1ccc2c(c1)OCCO2	52*	0.3	-24	36	70*
Cc1ccc(S(=O)(=O)N2CCN(C(=O)CSc3ncc(C(F)(F)F)cc3Cl)CC2)cc1	8	0.4	-8	28	58*
CC(C)c1ccc2oc(-c3cc(N)ccc3O)nc2c1	66*	0.1	25	28	93*
SMILES	TRAIL sens C8	FLuc stim CS	Platelet DG rel	PPC-1+TRAIL kill	FLuc inh counter
CC(C)[C@@H]1Cc2[nH]n(C)c(=O)c2[C@H](c2ccc(Cl)cc2)O1	-19	.	.	.	.
N/C(=N\OS(=O)(=O)c1ccc(Cl)cc1)c1ccccn1	-6	1	.	.	-4
CC(=O)Nc1cc(-c2ccc(N3CCN(C)CC3)cc2)cn2c(-c3ccc(S(C)(=O)=O)cc3)cnc12	5	.	.	.	.
Cc1ccc(-c2nc(-c3ccccc3)no2)cc1	37	0.2	19	11	78*
Cc1ccccc1N=Nc1c(O)[nH]c2ccccc12	-8	.	1	.	.
COc1ccc(-c2nc3ccccc3s2)cc1NC(C)=O	30	0.8	0	49	19
